ChEMBL document CHEMBL4428027, “3-Hydroxypyrimidine-2,4-diones as Selective Active Site Inhibitors of HIV Reverse Transcriptase-Associated RNase H: Design, Synthesis, and Biochemical Evaluations” (J Med Chem, 2016)
Active and inactive are the calls of the source. No cut-off for these calls is given here.

Key:
[1] = target: T1, Human immunodeficiency virus type 1 reverse transcriptase (Human immunodeficiency virus 1, UniProt Q72547); assay: Inhibition of RNase H activity of full length recombinant HIV1 reverse transcriptase assessed as reduction in nonspecific internal cleavage using HTS1 substrate
Method in brief: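 Recombinant p66/p51 RT heterodimer. Fluorescent RNA/DNA duplex substrate HTS-1 measures internal cleavage. IC50 is the mean of at least three independent experiments.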

[2] = target: T1, Human immunodeficiency virus type 1 reverse transcriptase; assay: Inhibition of RNase H activity of full length recombinant HIV1 reverse transcriptase assessed as reduction in DNA 3'-end cleavage using HTS2 substrate
Method in brief: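 Recombinant p66/p51 RT heterodimer. Fluorescent RNA/DNA duplex substrate HTS-2 reports DNA 3′-end-directed (polymerase-dependent) cleavage. IC50 is the mean of at least three independent experiments.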

[3] = target: T1, Human immunodeficiency virus type 1 reverse transcriptase; assay: Inhibition of RNase H activity of full length recombinant HIV1 reverse transcriptase assessed as reduction in RNA 5'-end directed cleavage using HTS3 substrate
[4] = target: T1, Human immunodeficiency virus type 1 reverse transcriptase; assay: Inhibition of re-constituted HIV1 reverse transcriptase RNase H domain fragment
Method in brief: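 Secondary check using a catalytically active, isolated HIV RNase H domain fragment (reconstituted) with duplex substrate HTS-1.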

[5] = target: T1, Human immunodeficiency virus type 1 reverse transcriptase; assay: Inhibition of polymerase activity of HIV1 reverse transcriptase using poly(rA)-oligo(dT)16 and [3H]-TTP incubated for 20 mins by liquid scintillation spectrometry
Method in brief: (§1)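 Reaction mix: 10 µM [3H]-TTP, 40 nM poly(rA)-oligo(dT)16, 50 mM Tris-HCl pH 7.4 (37°C), 60 mM KCl, 5 mM MgCl2. Started with 10 nM RT; 20 min at 37°C. Quenched in ice-cold 10% TCA with 20 mM sodium pyrophosphate, then glass-fibre filtered and washed with TCA and ethanol. Label incorporation read by liquid scintillation.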

[6] = target: Human immunodeficiency virus type 1 reverse transcriptase (Human immunodeficiency virus 1) (UniProt Q72547); assay: Inhibition of HIV1 polymerase activity of reverse transcriptase using poly(rA)-oligo(dT)16 and [3H]-TTP up to 25 uM incubated for 20 mins by liquid scintillation spectrometry; method in brief: as §1
[7] = Toxicity against human HeLa P4/R5 cells; assay type: cell-based
[8] = target: Human immunodeficiency virus type 1 integrase (Human immunodeficiency virus 1, UniProt Q7ZJM1); assay: Inhibition of HIV integrase pre-incubated for 10 mins before addition of oligo-5'-biotin ATGTGGAAAATCTCTAGCA annealed with ACTGCTAGAGATTTTCCACAT 3'-Cy5) substrate
[9] = system: Human immunodeficiency virus 1; assay: Antiviral activity against HIV1 infected in human HeLa P4/R5 cells assessed as reduction in viral growth pre-incubated with cells for 16 hrs followed by additional 48 hrs incubation by fluorescence-based beta-galactosidase detection assay; assay type: functional, organism-based
Method in brief: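 P4R5 HeLa indicator cells (CD4, CXCR4, CCR5; HIV LTR-driven β-galactosidase reporter), 5×10^3 cells/well in DMEM/10% FBS with puromycin 0.5 µg/ml. Drug added 16 h before HIV exposure, then 48 h further incubation. Infection read by fluorescence-based β-galactosidase detection.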

[10] = target: Human immunodeficiency virus type 1 reverse transcriptase (Human immunodeficiency virus 1) (UniProt Q72547); assay: Inhibition of RNase H activity of full length recombinant HIV1 reverse transcriptase assessed as reduction in RNA 5'-end directed cleavage up to 25 uM using HTS3 substrate
[11] = target: Human immunodeficiency virus type 1 reverse transcriptase (Human immunodeficiency virus 1) (UniProt Q72547); conditions: up to 25 µM
[12] = target: Human immunodeficiency virus type 1 reverse transcriptase (Human immunodeficiency virus 1) (UniProt Q72547); assay: Inhibition of RNase H activity of full length recombinant HIV1 reverse transcriptase assessed as reduction in nonspecific internal cleavage up to 25 uM using HTS1 substrate
[13] = target: Human immunodeficiency virus type 1 reverse transcriptase (Human immunodeficiency virus 1) (UniProt Q72547); assay: Inhibition of re-constituted HIV1 reverse transcriptase RNase H domain fragment up to 25 uM
Method in brief: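 Secondary check using a catalytically active, isolated HIV RNase H domain fragment (reconstituted) with duplex substrate HTS-1. […] Upper test concentration 25 µM.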

Sequence of Human immunodeficiency virus type 1 integrase (Q7ZJM1 whole entry): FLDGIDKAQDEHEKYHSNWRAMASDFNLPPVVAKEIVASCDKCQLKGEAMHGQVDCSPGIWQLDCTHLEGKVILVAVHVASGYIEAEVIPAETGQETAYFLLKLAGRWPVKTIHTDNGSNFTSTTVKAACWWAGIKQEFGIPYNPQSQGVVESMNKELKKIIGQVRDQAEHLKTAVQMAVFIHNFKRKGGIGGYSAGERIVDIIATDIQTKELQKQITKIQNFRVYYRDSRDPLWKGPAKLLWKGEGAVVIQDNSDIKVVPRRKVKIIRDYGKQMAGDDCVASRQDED

SMILES | IC50 ([1]; read-out: IC50) [µM] | IC50 ([2]; read-out: IC50) [µM] | IC50 ([3]; read-out: IC50) [µM] | IC50 ([4]; read-out: IC50) [µM] | IC50 [5] | CC50 [7] [µM] | IC50 [8] [µM] | IC50 ([5]; read-out: IC50) [µM] | further results
COc1cccc(-c2ccc(Oc3cc(=O)n(O)c(=O)n3C)cc2)c1 | 2 | 16 | 16 | 5.1 | Not Active | 6 |  |  | inhibition [6]: inactive
Cn1c(Nc2ccc(-c3cccc(C#N)c3)cc2)cc(=O)n(O)c1=O | 1.2 | 3.7 | 3.3 | 0.9 | Not Active | 25 | 30 |  | 
COc1cc(OC)cc(-c2ccc(Nc3cc(=O)n(O)c(=O)[nH]3)cc2)c1 | 0.19 | 0.32 | 0.25 |  |  |  | 35 | 0.34 | 
Cc1ccc(-c2cccc(Nc3cc(=O)n(O)c(=O)[nH]3)c2)cc1 | 0.38 | 0.45 | 0.44 |  |  |  | 44 | 3.1 | 
COc1ccc(-c2cccc(Nc3cc(=O)n(O)c(=O)[nH]3)c2)c(OC)c1 | 0.31 | 0.54 | 2.4 |  |  |  | 1.2 | 3.2 | 
COc1ccc(-c2ccc(Nc3cc(=O)n(O)c(=O)n3C)cc2)cc1 |  | 6.6 | 5 | 0.9 | Not Active | 5 | 4.4 |  | 
O=c1cc(Nc2cccc(-c3ccc(F)cc3)c2)[nH]c(=O)n1O | 0.2 | 0.3 | 0.3 | 0.15 |  | > 25 | > 100 | 6.6 | Activity [9]: inactive
COc1ccc(-c2ccccc2Oc2cc(=O)n(O)c(=O)n2C)cc1 | 2.3 |  | 22 | 6.4 | Not Active | 6 | 1 |  | IC50 [2]: Not Active
Cn1c(Nc2cccc(-c3ccccc3)c2)cc(=O)n(O)c1=O | 0.85 | 3.5 | 3.4 |  | Not Active |  | 2.2 |  | 
COc1ccc(-c2cccc(Nc3cc(=O)n(O)c(=O)[nH]3)c2)cc1 | 0.2 | 0.3 | 0.4 | 0.1 |  | > 25 | > 100 | 6.3 | Activity [9]: inactive
Cc1noc(C)c1-c1ccc(Nc2cc(=O)n(O)c(=O)n2C)cc1 | 1.6 | 4.4 | 3.8 |  | Not Active |  | 25 |  | 
COc1cccc(OC)c1-c1cccc(Nc2cc(=O)n(O)c(=O)[nH]2)c1 | 0.51 | 0.7 | 0.47 |  |  |  | 1.3 | 1.7 | 
Cc1ccc(-c2ccc(Nc3cc(=O)n(O)c(=O)[nH]3)cc2)cc1 | 0.4 | 0.7 | 0.5 | 0.4 |  | > 25 | 93 | 5.7 | Activity [9]: inactive
Cn1c(Nc2cccc(-c3cccc(C#N)c3)c2)cc(=O)n(O)c1=O | 1.1 | 3.2 | 4.1 | 1 |  | > 25 | 7.1 | 5 | 
COc1cccc(-c2cccc(Nc3cc(=O)n(O)c(=O)n3C)c2)c1 | 0.6 | 3.5 | 4.3 | 1.7 | Not Active | 10 | 4.6 |  | 
Cn1c(Oc2ccccc2-c2ccccc2)cc(=O)n(O)c1=O |  |  |  |  | Not Active |  |  |  | IC50 [2]: Not Active; IC50 [3]: Not Active; inhibition [6]: inactive; inhibition [10]: inactive; inhibition [11]: inactive
Cn1c(Oc2cccc(-c3cccc(O)c3)c2)cc(=O)n(O)c1=O | 0.9 | 12 | 4.3 |  | Not Active |  | 7.1 |  | 
COc1cccc(-c2ccc(Nc3cc(=O)n(O)c(=O)[nH]3)cc2)c1 |  |  |  |  |  | > 25 |  |  | Activity [9]: inactive
Cn1c(Nc2cccc(C3CCOC3)c2)cc(=O)n(O)c1=O (centres undefined) |  |  |  |  | Not Active | > 25 |  |  | IC50 [1]: Not Active; IC50 [2]: Not Active; IC50 [3]: Not Active; IC50 [4]: Not Active; inhibition [6]: inactive; inhibition [12]: inactive; inhibition [10]: inactive; inhibition [13]: inactive; inhibition [11]: inactive
Cn1c(Oc2ccc(-c3ccc(O)cc3)cc2)cc(=O)n(O)c1=O | 2.2 | 15 | 11 |  | Not Active |  | 12 |  | 
